Data set [1] concerns the target T1, Aldo-keto reductase family 1 member B1 (Homo sapiens, UniProt P15121). Briefly: Inhibition of aldose reductase (aldo-keto reductase, AKR1B1) isolated from human placenta.
The species named for data set [2] is Rattus norvegicus. Particulars: at 25 mg/kg.
For data set [3], the species on record is Rattus norvegicus. Briefly: animal or person. It is filed as functional.
A short description of data set [4]: Partition coefficient (logP). It is filed as physicochemical. Particulars: octanol/water.
Data set [5] in a line: Compound was evaluated for the partition coefficient (octanol/pH 7.4 buffer). It is filed as physicochemical. In short, it runs like this:
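Partition measured between n-octanol and pH 7.4 buffer.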

Data set [6] in a line: Compound was evaluated for the apparent pKa (dioxane/water) in the ratio 1:1. It is filed as physicochemical. Particulars: dioxane/water 1:1.
The nature of data set [7]: Compound was evaluated for the apparent pKa (dioxane/water) the ratio 2:1. It is filed as physicochemical. Particulars: dioxane/water 2:1.
The target in data set [8] is T2, Aldo-keto reductase family 1 member B1 (Rattus norvegicus, UniProt P07943). Briefly: Compound was tested for the inhibition of the rat lens aldose reductase using the substrate as glucose.
The test system of data set [9] is Rattus norvegicus. In words: Compound was evaluated for the ED50(acute) in male Sprague-Dawley rats(n=4) treated with streptozotocin (85 mg/kg intravenously). It is filed as functional. Put shortly: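 Streptozotocin-diabetic rats (85 mg/kg iv) dosed by oral gavage, aqueous suspension or solution, at 4, 7 and 24 h. Killed at 27 h. […] ED50 from log linear regression.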

For data set [10], the species on record is Rattus norvegicus. Briefly: Compound was tested for the inhibition of sorbitol accumulation in washed rat erythrocytes.
In data set [11] the target is T2, Aldo-keto reductase family 1 member B1. Briefly: Compound was tested for the inhibition of the rat lens aldose reductase using the substrate as glyceraldehyde.
In data set [12] the test system is Rattus norvegicus. Briefly: Compound was evaluated for the ED50(chronic) in male Sprague-Dawley rats(n=5) treated with streptozotocin (85 mg/kg intravenously). The following applies: oral.
In data set [13] the test system is aldose reductase (Rattus norvegicus). In words: In vivo inhibition of sorbitol accumulation in the rat following 10 mg/kg p.o. administration. The following applies: at 10 mg/kg.
Data set [14] deals with Rattus norvegicus. Briefly: Compound was evaluated for the ED50(chronic) in male Sprague-Dawley rats(n=5) treated with streptozotocin (85 mg/kg intravenously). Particulars: oral. This is another data set of the same source.
In data set [15] the test system is Rattus norvegicus. Briefly: Compound was evaluated in vivo for the inhibition of sorbitol accumulation administered orally at a dose of 0.25 mg/kg. It is filed as functional. Particulars: route oral.
The test system of data set [16] is Rattus norvegicus. Briefly: Compound was evaluated in vivo for the inhibition of sorbitol accumulation administered orally at a dose of 5 mg/kg. The following applies: route oral. In kind it is functional.
The subject of data set [17] is Rattus norvegicus. In words: Compound was evaluated in vivo for the inhibition of sorbitol accumulation administered orally at a dose of 5 mg/kg; Not significant. It is filed as functional, organism-based. Set-up: dose 5 mg/kg.
A short description of data set [18]: Compound was evaluated for the apparent pKa (dioxane/water)the ratio 2:1. In kind it is physicochemical. The following applies: dioxane/water 2:1.
Data set [19] has as its system aldose reductase (Rattus norvegicus). In words: In vivo inhibition of sorbitol accumulation in the rat following 10 mg/kg p.o. administration; Not significant. Particulars: at 10 mg/kg.
The species entered for data set [20] is Homo sapiens. Briefly: Compound was tested for the inhibition of sorbitol accumulation in washed human erythrocytes. In kind it is functional.
In data set [21] the target is T1, Aldo-keto reductase family 1 member B1. In words: Compound was evaluated for its ability to inhibit the aldose reductase isolated from human placentae; Inactive at 10E-4 M.

Activity calls are given as the source filed them. The calls are words filed in the database; no cut-off is given here.

Turning to `Cc1ccc2nc(Cn3nc(CC(=O)O)c4ccccc4c3=O)sc2c1`, inhibition in [1] was half-maximal at 320 nM (IC50). Also, in [2], the inhibition (as a rule, the change of the read-out against control, counted positive when it falls) was “inactive”.
Take `CC(c1nc2ccccc2s1)n1nc(CC(=O)O)c2ccccc2c1=O` (stereo not given): the half-inhibitory concentration (IC50) (as a rule, the concentration needed to halve the response being measured) in [1] is 43 nM. Besides, the inhibition in vivo – broadly, the drop in the measured response relative to a control, in per cent – at 25 mg/kg in data set [3] (dose 25 mg/kg, route oral) worked out at 50%.
In turn, `Cc1ccc2sc(Cn3nc(CC(=O)O)c4ccccc4c3=O)nc2c1` registered an IC50 in data set [1] of 26 nM. For the same compound, the inhibition result in [2] is “inactive”.
Compound `O=C(O)Cc1nn(Cc2nc3c(O)cccc3s2)c(=O)c2ccccc12` returned a half-inhibitory concentration (IC50) in data set [1] of 100 nM. For the same compound, the inhibition result in data set [2] was “inactive”.
Consider `O=C(O)Cc1nn(Cc2nc3cc(C(F)(F)F)ccc3s2)c(=O)c2ccccc12` [ZOPOLRESTAT], for which the logP (as a rule, the decadic logarithm of the partition coefficient of the neutral form, usually between octanol and water) in data set [4] stood at 3.43. Besides, the log distribution coefficient (logD) (usually the decadic logarithm of the distribution of all forms, ionised or not, between an organic phase and buffer at a given pH) in data set [5] was found to be 0.55. The figures for the pKa in data set [6] and in [7] were 5.46 and 6.38, respectively. Also, the IC50 in [8] came to 10 nM; in data set [10], 220 nM; in data set [11] it was 41 nM. Further, the 50% effective dose (ED50) (in general, the dose that gives a 50% effect, or the effect in half of the subjects) is 3.6 mg/kg in [9] (iv) and 2 mg/kg in data set [12].
Regarding `COc1cccc2sc(Cn3nc(CC(=O)O)c4ccccc4c3=O)nc12`, in data set [1], the 50% inhibitory concentration (IC50) worked out at 100 nM. In [2], the inhibition entry is “inactive”.
In the case of `O=C(O)Cc1nn(Cc2nc3cc(F)c(F)cc3s2)c(=O)c2ccccc12`, the IC50 in data set [1] was 68 nM. The compound further displayed an inhibition in vivo at 25 mg/kg in data set [3] (dose 25 mg/kg, route oral) of 75%.
`Cc1cc(C)c2sc(Cn3nc(CC(=O)O)c4ccccc4c3=O)nc2c1`: the midpoint of inhibition in data set [1], the IC50, lay at 5.9 nM. Also, in data set [3] (po), the inhibition in vivo at 25 mg/kg was found to be 39%.
In data set [4], `O=C(O)Cc1nn(Cc2nc3cc(F)cc(F)c3s2)c(=O)c2ccccc12` had a logP of 3.01. The compound further displayed a logD in [5] of 0.05. The compound also had an IC50 in [1] of 6.3 nM. The pKa (in general, the negative logarithm of the acid dissociation constant) in data set [6] turned out to be 5.47; in data set [7], 6.38. Also, the 50% effective dose (ED50) came out at 3.2 mg/kg in data set [9] (oral) and 4 mg/kg in data set [14]. Also, the inhibition in data set [13] is 80%.
In turn, `COc1cc2nc(Cn3nc(CC(=O)O)c4ccccc4c3=O)sc2cc1F` showed an IC50 in [1] of 2300 nM. In addition, the inhibition entry in data set [2] was “inactive”.
Consider `O=C1NC(=O)[C@@]2(CCOc3ccc(F)cc32)N1` [SORBINIL], for which 0.25 mg/kg produced 40.1% inhibition in vivo in data set [15]. The compound further showed an ED50 in data set [14] of 0.8 mg/kg.
The compound `O=C(O)Cc1nn(Cc2nc3cc(F)ccc3s2)c(=O)c2ccccc12` displayed a log partition coefficient (logP) in data set [4] of 2.42. The same compound showed a pH-dependent lipophilicity (logD) in data set [5] of -0.3. In addition, in data set [1], it took 6.9 nM to reach half-maximal inhibition (IC50). Besides, the pKa is 5.49 in data set [6] and 6.35 in data set [7]. The same compound showed an inhibition in vivo at 5 mg/kg in data set [16] of 60%. Further, the ED50 in data set [9] (iv) and in data set [12] was 5.3 mg/kg each time.
`O=C(O)Cc1nn(Cc2nc3cc(C(F)(F)F)c(O)cc3s2)c(=O)c2ccccc12` registered an IC50 in data set [1] of 120 nM. Moreover, the inhibition entry in data set [2] was “inactive”.
In turn, `O=C(O)Cc1nn(Cc2nc3ccccc3s2)c(=O)c2ccccc12` had an IC50 in [1] of 19 nM. In addition, in data set [3] (dose 25 mg/kg, route oral), the inhibition in vivo at 25 mg/kg came out at 67%. In addition, it took a dose of 18.5 mg/kg to reach the 50% effect level in data set [9] (oral) (ED50).
`CC(C)c1ccc2c(CC(=O)O)nn(Cc3nc4ccccc4s3)c(=O)c2c1` had an IC50 in [1] of 110 nM. Besides, the inhibition result in data set [17] was “inactive”.
In data set [1], `O=C(O)Cc1nn(Cc2nc3cc(Cl)c(Cl)cc3s2)c(=O)c2ccccc12` gave a half-inhibitory concentration (IC50) of 420 nM. The same compound had an inhibition in vivo at 25 mg/kg in data set [3] (dose 25 mg/kg, route oral) of 34%.
On the same counts, the results for `O=C(O)Cc1nn(Cc2nc3cccnc3s2)c(=O)c2ccccc12` are 10 nM and 83%.
Turning to `O=C(O)Cc1nn(Cc2nc3cc(Br)ccc3s2)c(=O)c2ccccc12`, the logP in data set [4] was 3.35. This compound also showed an IC50 in data set [1] of 3.1 nM. Moreover, the pKa in [18] worked out at 6.35. The median effective dose (ED50) in data set [9] (iv) came to 5.6 mg/kg; in data set [12], 4.9 mg/kg.
Turning to `O=C(O)Cc1nn(Cc2nc3ccc(Cl)cc3s2)c(=O)c2ccccc12`, in [1], the concentration for half-maximal inhibition (IC50) was 76 nM. Further, in data set [3] (dose 25 mg/kg, route oral), the inhibition in vivo at 25 mg/kg was 61%.
Compound `Cc1cccc2c(CC(=O)O)nn(Cc3nc4c(ccc5ccccc54)s3)c(=O)c12` showed an IC50 in data set [1] of 42 nM. Moreover, the inhibition result in data set [19] was “inactive”.
Turning to `COc1ccc2c(C(=S)N(C)CC(=O)O)cccc2c1C(F)(F)F` [TOLRESTAT], in data set [20], the IC50 amounted to 15 nM. Further, it took a dose of 26 mg/kg to reach the 50% effect level in [14] (ED50).
The compound `O=C(O)Cc1nn(Cc2nc3c(Cl)ccc(Cl)c3s2)c(=O)c2ccccc12` returned an IC50 in data set [1] of 20 nM. The same compound returned an inhibition in vivo at 25 mg/kg in data set [3] (dose 25 mg/kg, route oral) of 65%.
`CN1C(C(=O)Nc2nccs2)=C(O)c2ccccc2S1(=O)=O` [SUDOXICAM]: in [21], the IC50 result is “Not Active”.
`O=C(O)Cc1nn(Cc2nc3c(ccc4ccccc43)s2)c(=O)c2ccccc12` yielded a half-inhibitory concentration (IC50) in [1] of 510 nM. Further, the inhibition result in data set [2] is “inactive”.
For the compound `O=C(O)Cc1nn(Cc2nc3c(F)cccc3s2)c(=O)c2ccccc12`, in data set [1], the 50% inhibitory concentration (IC50) was 2 nM. Further, the inhibition entry in [19] is “inactive”.
In turn, `O=C(O)Cc1nn(Cc2nc3cc(Cl)cc(Cl)c3s2)c(=O)c2ccccc12` gave an IC50 in data set [1] of 4 nM. Besides, the ED50 was found to be 3.5 mg/kg in data set [9] (oral) and 2.8 mg/kg in data set [14]. The compound further yielded an inhibition in data set [13] of 73%.
As for `O=C(O)c1nnc(O)c2ccccc12`, the log partition coefficient (logP) in [4] came out at 2.42. Further, the pKa in data set [6] came out at 5.49; in data set [7], 6.35.
In data set [1], `COc1ccc2sc(Cn3nc(CC(=O)O)c4ccccc4c3=O)nc2c1` showed an IC50 of 230 nM. Moreover, the inhibition result in data set [2] was “inactive”.
The compound `O=C(O)Cc1nn(Cc2nc3cc(C(F)(F)F)cc(C(F)(F)F)c3s2)c(=O)c2ccccc12` gave an IC50 in data set [1] of 1400 nM. For the same compound, the inhibition result in [19] is “inactive”.
Compound `O=C(O)Cc1nn(Cc2nc3ccccc3s2)c(=O)c2cc(C(F)(F)F)ccc12` came in with an IC50 in data set [1] of 12 nM. Further, the inhibition entry in [19] was “inactive”.

The values above are taken from ChEMBL document CHEMBL1125712 (J Med Chem, 1991).
